# According to ChEMBL document CHEMBL4382263, “Spirostaphylotrichin X from a Marine-Derived Fungus as an Anti-influenza Agent Targeting RNA Polymerase PB2” (J Nat Prod, 2018):
# Calls of active or inactive are those of the source. No cut-off for these calls is given here.
# Experiments:
# [1] = tested on: Influenza A virus (A/Puerto Rico/8/1934(H1N1)); assay: Inhibition of RNA polymerase in Influenza A virus (A/PR/8/34(H1N1)) infected in human 293T cells harboring pPol1-Fluc at 10 uM after 24 hrs by luciferase reporter gene assay; assay type: cell-based
# How it was run: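 293T cells transfected with 50 ng pPolI-Fluc reporter. After 5 h, infected with PR8 at different titres for 1 h. Then given DMEM/10% FBS with 10 μM compound or 0.1% DMSO; luciferase measured in lysates after 24 h.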
# Influenza A virus = assay: Antiviral activity against Influenza A virus (A/PR/8/34(H1N1)) harboring neuraminidase H274Y mutant infected in MDCK cells assessed as reduction in virus-induced cytopathic effect by MTT assay; assay type: functional, organism-based, A/Puerto Rico/8/1934(H1N1)
# How it was run: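 MTT-based cytopathic-effect reduction assay in MDCK cells. Run in triplicate; IC50 reported as mean ± SD.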
compound,measurement,setting,value
CC/C=C1/C=CC(=O)[C@@H](O)[C@]12C(=O)N(OC)[C@@](C)(OC)[C@@H]2O,inhibition,[1],Active
same,IC50,Influenza A virus,1200 nM
